KCNK3 block: human KCNK3 channel inhibition, primary screen | O14649 | 340,000 tested, 0.84% active | B-score at 10 µM | CHO-KCNK3 thallium flux, FluxOR fluorescence; stronger effect = lower value;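 active means B-score under library mean minus 4 SD, starting fluorescence ratio at most library mean plus 5 SD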;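 further: more negative B-score means stronger inhibition of thallium flux through KCNK3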
KCNK9 block: human KCNK9 channel inhibition | B-score at 10 µM | HEK293 KCNK9, FluxOR thallium flux fluorescence; stronger effect = lower value | Q9NPC2 | 310,000 tested, 1.2% active;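 active means ratio B-score over 3 SD below the library mean, with starting fluorescence within 5 SD of its mean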;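 further: negative B-score means less thallium flux so channel inhibition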
KCNQ1 pot: human KCNQ1 channel potentiation or activation | P51787 | CHO-K1 KCNQ1, thallium flux FluxOR fluorescence; stronger effect = higher value | B-score at 10 µM | 310,000 tested, 0.35% active | AID 2648;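 active means fluorescence ratio B-score, a plate-corrected score, at least three library SD, with initial intensity B-score within 5 SD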
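Medium – assay buffer, equal DMSO in all wells · Material – CHO-K1 cell line with stable KCNQ1 potassium channel expression · Signal – kinetic FluxOR thallium fluorescence, 10-s 1-Hz baseline, 110-s post-stimulus read · Compound – single concentration per compound, DMSO matched to controls · Schedule – 37 °C overnight plating, 90-min dark dye load, 20-min compound pretreatment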
Kir21 inh: Kir2.1 (mouse) channel inhibition; P35561; HEK293-Kir2.1, FluxOR thallium flux fluorescence; stronger effect = lower value; B-score at 10 µM; 310,000 tested, 0.85% active; AID 1672;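 active means fluorescence ratio B-score at or below minus 3 SD of library scores, with starting-brightness B-score within 2 SD, cut at about -4.2 in these data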;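 further: channel flux triggered by added potassium and thallium sulfate stimulus; B-score of peak minus minimum fluorescence over baseline after thallium stimulus; more negative B-score means stronger Kir2.1 block with less thallium influx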
Target sequence (P35561 whole entry, looked up): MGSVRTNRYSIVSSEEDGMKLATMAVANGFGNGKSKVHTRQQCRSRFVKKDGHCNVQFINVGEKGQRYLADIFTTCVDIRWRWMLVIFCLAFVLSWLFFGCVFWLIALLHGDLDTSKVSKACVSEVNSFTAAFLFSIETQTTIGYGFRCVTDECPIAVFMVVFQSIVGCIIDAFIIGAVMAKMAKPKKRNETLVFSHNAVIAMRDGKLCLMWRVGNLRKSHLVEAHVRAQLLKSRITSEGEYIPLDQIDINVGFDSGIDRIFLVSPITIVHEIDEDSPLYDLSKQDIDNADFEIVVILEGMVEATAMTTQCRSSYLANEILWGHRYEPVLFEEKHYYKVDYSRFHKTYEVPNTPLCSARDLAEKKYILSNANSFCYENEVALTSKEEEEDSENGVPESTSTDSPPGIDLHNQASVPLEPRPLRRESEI
hERG rescue: hERG (human) protection from proarrhythmic block. AID 1511. CHO-hERG, FluxOR thallium flux, dofetilide IC70 present. activation (rescue from dofetilide block), less the hit threshold, % at 10 µM. Q12809. 310,000 tested, 0.51% active;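 active means activation above the mean of controls blocked by dofetilide plus 5 SD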;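 further: thallium influx through hERG after potassium depolarization seen as dye fluorescence rise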
KCNQ1 inh: blocks the human KCNQ1 potassium channel; P51787; CHO-K1 KCNQ1, FluxOR thallium flux fluorescence; stronger effect = higher value; B-score at 10 µM; 310,000 tested, 1.3% active;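 active means compounds whose thallium flux B-score, printed positive for inhibition, exceeds three library SD while starting fluorescence stays within three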;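 further: channel opened by potassium depolarization with thallium stimulus after 20 min compound exposure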
* = called active by the depositor; i = inactive; . = no result given. Hits are enriched below; roughly 3.7% of the tested compounds scored in any of these assays.

SMILES	KCNK3 block	KCNK9 block	KCNQ1 pot	Kir21 inh	hERG rescue	KCNQ1 inh
CC(C)(C)c1ccc(C(=O)NC(=S)NNC(=O)COc2ccccc2)cc1	i	i	30*	0.96	-5	i
Cc1sc(NC(=O)c2ccco2)c(CN2CCN(Cc3ccccc3)CC2)c1C	i	i	i	1.1	-13	i
O=C(O)c1cc([N+](=O)[O-])ccc1N1CCCCC1	i	i	i	-0.41	-3	i
COc1cc(/C=N/Nc2ccccc2C(F)(F)F)ccc1O	i	-6.9*	i	0.07	-12	i
CCN(Cc1nc(-c2ccc(C)cc2)no1)C(=O)c1ccco1	i	i	i	-0.96	-6	i
Cn1cnnc1SCC(=O)Nc1ccc(N2CCCCC2)cc1	i	.	.	.	.	.
CCc1ccc2c(c1)c(N=NC1=NC(=O)CS1)c(O)n2C	i	i	13*	0.94	1	i
CCNC(=O)CC1C(=O)N(CC)C(=S)N1NC(=O)c1ccccc1 (centres undefined)	i	i	i	-0.46	-2	i
COc1ccc(CN(C)C(=O)COC(=O)c2ccc(-c3ccccc3)cc2)c(OC)c1OC	-9.3*	.	.	.	.	.
COc1ccccc1NC(=O)C(=O)NNC(=O)COc1ccc2ccccc2c1	i	i	84*	1.7	56*	i
O=C(OCc1cncs1)c1cccs1	i	i	i	-0.34	-15	i
Cc1ccc(C)c(Cc2c(C)nc3c(C(=O)NCc4ccc5c(c4)OCO5)cnn3c2C)c1	.	-7.8*	i	0.27	-10	i
O=C(COc1ccc2ccccc2c1)NNC(=O)C(=O)Nc1ccccc1	i	i	35*	0.24	45*	i
CN1C(C)(C)c2ccccc2OS1(=O)=O	i	i	i	1.7	-5	i
O=C(Cc1ccccc1)Nc1ccccc1N1CCN(c2ccccc2)CC1	-8.7*	i	i	-0.12	-10	i
CCCc1nc(SCc2ccccn2)c2c(=O)n(C)c(=O)n(C)c2n1	i	i	i	0.1	-18	i
Cc1cc2c(cc1C)CSC(c1ccccc1OC(=O)C(C)(C)C)SC2	i	i	i	-0.05	-12	6*
Cc1cccc(N2C(=O)c3cccc(Oc4ccc(Cl)cc4)c3C2=O)c1	i	i	i	0.02	-5	i
Cc1cc(C)cc(NC(=S)NCC2CCN(C(C)c3ccccc3)C2)c1 (centres undefined)	i	i	i	-4.9*	-17	i
OC(COc1ccc2cc(Br)ccc2c1)CN1CCCC1 (centres undefined)	i	i	i	-6.8*	-19	i
Cc1cccc2sc(NC(=O)C3CCN(S(=O)(=O)c4cc([N+](=O)[O-])ccc4Cl)CC3)nc12	i	i	i	1.4	-7	11*
COCCn1c(SCC(=O)N(C)C2CCS(=O)(=O)C2)nc2ccccc2c1=O (centres undefined)	i	i	i	0.53	-9	i
Clc1ccc(OCCCNCc2ccccc2)c(Br)c1	i	i	i	-16*	-20	i
CCOC(=O)COc1ccccc1/C=N\NC(=O)c1cc2c(ccc3ccccc32)o1	i	-6.8*	i	2.1	-18	10*
COC(=O)C1N2C(=O)[C@@H](NC(=O)COc3ccccc3)[C@H]2SC1(C)C (some centres undefined)	i	i	i	-0.57	-5	i
SMILES	KCNK3 block	KCNK9 block	KCNQ1 pot	Kir21 inh	hERG rescue	KCNQ1 inh
OC(COc1ccc(Cl)cc1Cl)CN1CCc2ccccc2C1 (centres undefined)	i	i	i	-15*	-10	i
NC(N)=N/N=C/c1ccc(OCc2ccccc2)cc1	i	i	i	-11*	-28	i
CC(=O)c1cccc(N(CC(=O)Nc2ccc(S(=O)(=O)N3CCOCC3)cc2)S(C)(=O)=O)c1	i	i	i	2.9	-7	i
O=C(O)c1cncc(SCc2ccccc2)n1	i	i	i	1.1	-5	i
Cc1ccc(Cl)cc1N1CCN(Cc2nnnn2C2CCCCC2)CC1	-11*	i	i	0.33	-16	i
O=C(N/N=C/c1ccc(OC(F)F)cc1)C1=COCCO1	i	i	i	-2.2	16*	i
O=[N+]([O-])c1cccc(-c2ccc(/C=N/Nc3nc(N4CCCCC4)nc(N4CCCCC4)n3)o2)c1	i	i	i	0.29	-16	7*
CCCn1c(=O)n(C)c(=O)c2c(SCC(=O)NCC(c3ccccc3)N(C)C)nc(CC(C)C)nc21 (centres undefined)	i	i	i	-0.61	-16	i
COCCCNC(=O)CCCn1c(=O)c2ccccc2n(Cc2cccc([N+](=O)[O-])c2)c1=O	i	i	i	-0.41	-12	i
Cc1ccc(C)c2sc(NC(=O)c3nc4ccccc4s3)nc12	i	i	25*	0.39	8.9*	i
CC(=O)C1=C(C)NC(SCC(=O)c2ccc(C)cc2)=C(C#N)C1c1ccco1 (centres undefined)	.	i	i	1.6	-12	6*
OCCN1CCN(CC(O)COc2ccc(Cl)cc2)CC1 (centres undefined)	i	i	i	0.18	-4	i
c1ccc(NCc2nc3ccccc3n2CCOc2ccccc2)cc1	i	i	i	-2.8	-5	i
O=C(NCc1nnc(SCC(=O)N2CCCc3ccccc32)n1-c1ccccc1)c1cccc2ccccc12	i	i	i	-0.51	-13	i
COc1ccc(/C=C(\C#N)C(=O)OCC(=O)Nc2ccc(C(C)(C)C)cc2)cc1	i	i	i	0.41	-14	7*
Cc1cccc(NC(=O)CCc2c(C)nc3ncnn3c2C)n1	i	i	i	-0.09	6.4*	i
O=c1[nH]c(SCc2nc3ccccc3n2Cc2ccccc2)nc2ccccc12	i	i	i	-0.07	-5	i
Cn1nc(C(F)(F)F)c(CN2CC(C)(C)C2=O)c1N1CCOCC1	i	i	i	-0.12	5.0*	i
Cc1c(N=C2N=C(NC(=O)Nc3ccc(Cl)cc3)c3ccccc32)c(=O)n(-c2ccccc2)n1C	i	i	i	-2	-12	i
Cc1cccc(N2C(=O)CC(N3CCC(c4nc5ccccc5[nH]4)CC3)C2=O)c1 (centres undefined)	i	i	i	-0.47	-12	i
CCCn1c(SCC(=O)c2cc(C)n(-c3ccc4c(c3)OCO4)c2C)n[nH]c1=O	i	i	i	-6.7*	-10	i

Screens: PubChem, Johns Hopkins Ion Channel Center
